Measured values: ChEMBL document CHEMBL4043201, “Conjugates of 18β-glycyrrhetinic acid derivatives with 3-(1H-benzo[d]imidazol-2-yl)propanoic acid as Pin1 inhibitors displaying anti-prostate cancer ability” (Bioorg Med Chem, 2017)
pIC50: −log10 of the molar value.

Tests used:
LNCaP = experiment: Antiproliferative activity against human LNCAP cells assessed as inhibition of cell growth incubated for 96 hrs by MTT assay; assay type: functional
Procedure, shortened: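 MTT growth assay. Cells seeded at 2×10^4 per well and held 24 h at 37 °C under 5% CO2 before compound was added at a range of concentrations. Exposure lasted 96 h, then 2 mg/mL MTT was added for 4 h. Cells were dissolved in DMSO and absorbance read at 570 nm. Growth was taken as treated/untreated cell number. GI50 was derived from the inhibition ratios. Three independent experiments, mean reported.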

PC-3 = experiment: Antiproliferative activity against human PC3 cells assessed as inhibition of cell growth incubated for 96 hrs by MTT assay; assay type: functional; settings: PC-3, 96 h
Procedure, shortened: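 PC-3 cells grown in RPMI1640 with 10% heat-inactivated FBS, seeded at 2×10^4 cells/well and kept 24 h at 37 °C in 5% CO2. Compounds were then added at various concentrations for 96 h. MTT (2 mg/mL) was added for a further 4 h, cells dissolved in DMSO, and A570 read. Growth was treated/untreated cell number, with GI50 calculated from inhibition ratios. Mean of three independent runs.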

[1] = target: T1, Peptidyl-prolyl cis-trans isomerase NIMA-interacting 1 (Homo sapiens, UniProt Q13526); experiment: Inhibition of Pin1 (unknown origin) assessed as reduction in peptidyl-prolyl isomerase activity at 10 uM incubated for 30 mins using Suc-Ala-Glu-cis-Pro-Phe-4-nitroanilide substrate by protease coupled assay
T1 sequence (Q13526 whole entry): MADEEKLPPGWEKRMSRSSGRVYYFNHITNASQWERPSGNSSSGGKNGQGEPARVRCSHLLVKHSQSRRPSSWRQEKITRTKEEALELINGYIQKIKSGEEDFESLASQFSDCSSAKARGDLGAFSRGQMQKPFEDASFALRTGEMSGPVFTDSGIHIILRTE
Procedure, shortened: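 Commercial Pin1 in 35 mM HEPES pH 7.8 was pre-equilibrated with compound (DMSO solutions) for 30 min at 10 °C. Ice-cold chymotrypsin (stock 60 mg/mL in 0.001 M HCl) was added, then Suc-Ala-Glu-cis-Pro-Phe-4-nitroanilide in 0.47 mol/L LiCl/trifluoroethanol was added to start the reaction. Absorbance at 390 nm was monitored for 90 s at 10 °C.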

[2] = target: T1, Peptidyl-prolyl cis-trans isomerase NIMA-interacting 1; experiment: Inhibition of Pin1 (unknown origin) assessed as reduction in peptidyl-prolyl isomerase activity incubated for 30 mins using Suc-Ala-Glu-cis-Pro-Phe-4-nitroanilide substrate by protease coupled assay
[3] = target: T1, Peptidyl-prolyl cis-trans isomerase NIMA-interacting 1; experiment: Inhibition of Pin1 in human PC3 cells assessed as reduction in Cyclin D1 protein level at 10 to 30 uM incubated for 24 hrs by Western blot method; assay type: cell-based
Procedure, shortened: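 PC-3 cells were treated 24 h with compound at 10, 20 or 30 μM, with DMSO as control. Cells were lysed in RIPA buffer with protease inhibitors, and 40 μg protein was run on 10% SDS-PAGE and blotted to nitrocellulose. Ponceau S was used as a loading check. Membranes were blocked in 5% milk and probed overnight at 4 °C with anti-cyclin D1 and β-actin, with secondary antibody 1 h at 37 °C. ECL detection.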

Structure (SMILES)	GI50 (LNCaP)	GI50 (PC-3)	inhibition [1]	pIC50 [2]	inhibition [3]
CC1(C)C(=O)CC[C@]2(C)[C@H]3CC=C4[C@@H]5C[C@@](C)(C(=O)OCCn6c(CCC(=O)O)nc7ccccc76)CC[C@]5(C)CC[C@@]4(C)[C@]3(C)CC[C@@H]12	25.8 µM	18.4 µM	69%		
CC1(C)[C@@H](O)CC[C@]2(C)[C@H]3CC=C4[C@@H]5C[C@@](C)(C(=O)OCCn6c(CCC(=O)O)nc7ccccc76)CC[C@]5(C)CC[C@@]4(C)[C@]3(C)CC[C@@H]12	> 50 µM	> 50 µM	54%		
CC1(C)[C@@H](O)CC[C@]2(C)[C@H]3C(=O)C=C4[C@@H]5C[C@@](C)(C(=O)OCCCn6c(CCC(=O)O)nc7ccccc76)CC[C@]5(C)CC[C@@]4(C)[C@]3(C)CC[C@@H]12	> 50 µM	> 50 µM	40%	< 5.00	
CC1(C)[C@@H](O)CC[C@]2(C)[C@H]3CC=C4[C@@H]5C[C@@](C)(C(=O)OCCCn6c(CCC(=O)O)nc7ccccc76)CC[C@]5(C)CC[C@@]4(C)[C@]3(C)CC[C@@H]12	42.7 µM	25.6 µM	100%	5.55	
CC(=O)O[C@H]1CC[C@]2(C)[C@H]3C(=O)C=C4[C@@H]5C[C@@](C)(C(=O)NCCn6c(CCC(=O)O)nc7ccccc76)CC[C@]5(C)CC[C@@]4(C)[C@]3(C)CC[C@H]2C1(C)C	> 50 µM	> 50 µM	27%	< 5.00	
CC1(C)[C@@H](O)CC[C@]2(C)[C@H]3C(=O)C=C4[C@@H]5C[C@@](C)(C(=O)O)CC[C@]5(C)CC[C@@]4(C)[C@]3(C)CC[C@@H]12 [ENOXOLONE]		95.7 µM	34%	< 5.00	
CC(=O)O[C@H]1CC[C@]2(C)[C@H]3C(=O)C=C4[C@@H]5C[C@@](C)(C(=O)OCCCn6c(CCC(=O)O)nc7ccccc76)CC[C@]5(C)CC[C@@]4(C)[C@]3(C)CC[C@H]2C1(C)C	15.5 µM	11.8 µM	100%	5.88	
COC(=O)[C@@]1(C)CC[C@]2(C)CC[C@]3(C)C(=CC(=O)[C@@H]4[C@@]5(C)CC[C@H](OC(=O)Cn6c(CCC(=O)O)nc7ccccc76)C(C)(C)[C@@H]5CC[C@]43C)[C@@H]2C1	13.2 µM	7.8 µM	100%	5.97	Dose-dependent effect
CC1(C)C(=O)CC[C@]2(C)[C@H]3C(=O)C=C4[C@@H]5C[C@@](C)(C(=O)NCCCn6c(CCC(=O)O)nc7ccccc76)CC[C@]5(C)CC[C@@]4(C)[C@]3(C)CC[C@@H]12	> 50 µM	> 50 µM	28%	< 5.00	
CC1(C)C(=O)CC[C@]2(C)[C@H]3CC=C4[C@@H]5C[C@@](C)(C(=O)OCCCn6c(CCC(=O)O)nc7ccccc76)CC[C@]5(C)CC[C@@]4(C)[C@]3(C)CC[C@@H]12	19.7 µM	13 µM	98%	5.42	
CC(=O)O[C@H]1CC[C@]2(C)[C@H]3C(=O)C=C4[C@@H]5C[C@@](C)(C(=O)NCCCn6c(CCC(=O)O)nc7ccccc76)CC[C@]5(C)CC[C@@]4(C)[C@]3(C)CC[C@H]2C1(C)C	> 50 µM	> 50 µM	50%		
CC1(C)[C@@H](O)CC[C@]2(C)[C@H]3C(=O)C=C4[C@@H]5C[C@@](C)(C(=O)OCCn6c(CCC(=O)O)nc7ccccc76)CC[C@]5(C)CC[C@@]4(C)[C@]3(C)CC[C@@H]12	> 50 µM	> 50 µM	60%		
COC(=O)[C@@]1(C)CC[C@]2(C)CC[C@]3(C)C(=CC(=O)[C@@H]4[C@@]5(C)CC[C@H](OC(=O)CCn6c(CCC(=O)O)nc7ccccc76)C(C)(C)[C@@H]5CC[C@]43C)[C@@H]2C1	26.6 µM	16.1 µM	88%		
CC1(C)C(=O)CC[C@]2(C)[C@H]3C(=O)C=C4[C@@H]5C[C@@](C)(C(=O)OCCCn6c(CCC(=O)O)nc7ccccc76)CC[C@]5(C)CC[C@@]4(C)[C@]3(C)CC[C@@H]12	29.3 µM	35.6 µM	77%		
CC1(C)C(=O)CC[C@]2(C)[C@H]3C(=O)C=C4[C@@H]5C[C@@](C)(C(=O)NCCn6c(CCC(=O)O)nc7ccccc76)CC[C@]5(C)CC[C@@]4(C)[C@]3(C)CC[C@@H]12	> 50 µM	> 50 µM	38%	< 5.00	
O=C(O)CCc1nc2ccccc2[nH]1 [PROCODAZOLE]	> 50 µM	> 50 µM	23%		
CC1(C)C(=O)CC[C@]2(C)[C@H]3C(=O)C=C4[C@@H]5C[C@@](C)(C(=O)OCCn6c(CCC(=O)O)nc7ccccc76)CC[C@]5(C)CC[C@@]4(C)[C@]3(C)CC[C@@H]12	48.9 µM	39.9 µM	63%		
CC(=O)O[C@H]1CC[C@]2(C)[C@H]3C(=O)C=C4[C@@H]5C[C@@](C)(C(=O)OCCn6c(CCC(=O)O)nc7ccccc76)CC[C@]5(C)CC[C@@]4(C)[C@]3(C)CC[C@H]2C1(C)C	24.4 µM	27.4 µM	100%	5.97	
O=C1C=CC(=O)c2c(O)cccc21 [JUGLONE]		4.77 µM	44%	4.97	
CC(=O)O[C@H]1CC[C@]2(C)[C@H]3CC=C4[C@@H]5C[C@@](C)(C(=O)OCCn6c(CCC(=O)O)nc7ccccc76)CC[C@]5(C)CC[C@@]4(C)[C@]3(C)CC[C@H]2C1(C)C	13.3 µM	10.9 µM	94%	5.32	
